The source of these data is ChEMBL document CHEMBL4118021, “Studies of TAK1-centered polypharmacology with novel covalent TAK1 inhibitors” (Bioorg Med Chem, 2017).

Activity calls are given as the source filed them. No cut-off for these calls is given here.

Experiment [1] addresses Cyclin-dependent kinase 5 (Homo sapiens) (UniProt Q00535). As to the kind of experiment: Inhibition of CDK5 in human SKCO1 cells at 1 uM after 4 hrs using biotin labeled DLKPQNLLINR probe by mass-spectrometric analysis relative to control. The class given is cell-based.
Experiment [2] has as its target Cyclin-dependent kinase 6 (Homo sapiens) (UniProt Q00534). Description: Inhibition of CDK6 in human SKCO1 cells at 1 uM after 4 hrs using biotin labeled DLKPQNILVTSSGQIK probe by mass-spectrometric analysis relative to control. The class given is cell-based.
Experiment [3] has as its target Tyrosine-protein kinase Fyn (Homo sapiens) (UniProt P06241). Description: Inhibition of FYN in human SKCO1 cells at 1 uM after 4 hrs using biotin labeled QGAKFPIKWTAPEAALYGR probe by mass-spectrometric analysis relative to control. The experiment is classed as cell-based.
The target of experiment [4] is Receptor tyrosine-protein kinase erbB-2 (Homo sapiens) (UniProt P04626). As to the kind of experiment: Inhibition of HER2/ErbB2 in human SKCO1 cells at 1 uM after 4 hrs using biotin labeled GIWIPDGENVKIPVAIKVLR probe by mass-spectrometric analysis relative to control. The class given is cell-based.
Experiment [5] addresses Mitogen-activated protein kinase 8 (Homo sapiens) (UniProt P45983). Description: Inhibition of JNK1 in human SKCO1 cells at 1 uM after 4 hrs using biotin labeled DLKPSNIVVK probe by mass-spectrometric analysis relative to control. The experiment is classed as cell-based.
Experiment [6] concerns the target Mitogen-activated protein kinase 10 (Homo sapiens) (UniProt P53779). Description: Inhibition of JNK3 in human SKCO1 cells at 1 uM after 4 hrs using biotin labeled DLKPSNIVVK probe by mass-spectrometric analysis relative to control. The experiment is classed as cell-based.
The target in experiment [7] is Dual specificity mitogen-activated protein kinase kinase 1 (Homo sapiens) (UniProt Q02750). Description: Inhibition of MAP2K1 in human SKCO1 cells at 1 uM after 4 hrs using biotin labeled DVKPSNILVNSR probe by mass-spectrometric analysis relative to control. The class given is cell-based. The procedure, abridged:
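Live SK-CO-1 cells treated 4 h at 1 μM (DMSO control); cells lysed and lysates labeled with lysine-reactive ATP/ADP-biotin probe (KiNativ); probe-labeled kinase peptides quantified by mass spectrometry; inhibition expressed as percent reduction in probe-dependent recovery versus DMSO-treated cells.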

For experiment [8], the target named is T1, Dual specificity mitogen-activated protein kinase kinase 3 (Homo sapiens) (UniProt P46734).
T1 sequence (whole entry): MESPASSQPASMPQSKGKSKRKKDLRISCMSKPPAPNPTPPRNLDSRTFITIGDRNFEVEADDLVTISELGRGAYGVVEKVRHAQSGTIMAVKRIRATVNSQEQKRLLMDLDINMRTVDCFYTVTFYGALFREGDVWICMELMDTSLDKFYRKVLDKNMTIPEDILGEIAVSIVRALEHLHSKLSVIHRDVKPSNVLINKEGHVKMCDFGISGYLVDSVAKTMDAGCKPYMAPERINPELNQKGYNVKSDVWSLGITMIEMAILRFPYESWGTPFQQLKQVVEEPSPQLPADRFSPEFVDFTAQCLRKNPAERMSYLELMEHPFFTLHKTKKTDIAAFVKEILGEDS
As to the kind of experiment: Inhibition of MAP2K3 in human SKCO1 cells at 1 uM after 4 hrs using biotin labeled DVKPSNVLINK probe by mass-spectrometric analysis relative to control. The class given is cell-based.

Experiment [9] deals with Mitogen-activated protein kinase 14 (Homo sapiens) (UniProt Q16539). As to the kind of experiment: Inhibition of p38a in human SKCO1 cells at 1 uM after 4 hrs using biotin labeled QELNKTIWEVPER probe by mass-spectrometric analysis relative to control. The class given is cell-based. The procedure, abridged:
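Live SK-CO-1 cells were treated at 1 μM for 4 h alongside DMSO controls, then lysed. Lysates were labelled with a lysine-reactive ATP or ADP-biotin probe, and probe-dependent peptide recovery was quantified by mass spectrometry. Inhibition (%) is relative to DMSO-treated cells.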

In experiment [10] the target is Ribosomal protein S6 kinase alpha-1 (Homo sapiens) (UniProt Q15418). Description: Inhibition of RSK1 domain2 in human SKCO1 cells at 1 uM after 4 hrs using biotin labeled DLKPSNILYVDESGNPECLR probe by mass-spectrometric analysis relative to control. The experiment is classed as cell-based.
The nature of experiment [11]: Antiproliferative activity against human SW156 cells harboring wild type KRAS after 72 hrs by CellTiter-Glo assay. The class given is functional, cell-based. (Cellular ATP, detected with luciferase, serves as a proxy for viable cell number.)
A further experiment relates to HEL. Description: Antiproliferative activity against human HEL cells at […] to […] nM after 72 hrs by CellTiter-Glo assay. The class given is functional, cell-based.
A further experiment has as its system U-937. Description: Antiproliferative activity against human U937 cells at […] to […] nM after 72 hrs by CellTiter-Glo assay. The experiment is classed as functional, cell-based.
Experiment [12] concerns the target Serine/threonine-protein kinase A-Raf (Homo sapiens) (UniProt P10398). As to the kind of experiment: Inhibition of ARAF in human SKCO1 cells at 1 uM after 4 hrs using biotin labeled DLKSNNIFLHEGLTVK probe by mass-spectrometric analysis relative to control. The class given is cell-based.
The target of experiment [13] is Serine/threonine-protein kinase ATR (Homo sapiens) (UniProt Q13535). Description: Inhibition of ATR in human SKCO1 cells at 1 uM after 4 hrs using biotin labeled FYIMMCKPK probe by mass-spectrometric analysis relative to control. The experiment is classed as cell-based.
Experiment [14] concerns the target Phosphatidylinositol 3-kinase catalytic subunit type 3 (Homo sapiens) (UniProt Q8NEB9). Description: Inhibition of PIK3C3 in human SKCO1 cells at 1 uM after 4 hrs using biotin labeled TEDGGKYPVIFKHGDDLRQDQLILQIISLMDK probe by mass-spectrometric analysis relative to control. The class given is cell-based.
The target in experiment [15] is Phosphatidylinositol 5-phosphate 4-kinase type-2 alpha (Homo sapiens) (UniProt P48426). Description: Inhibition of PIP4K2A in human SKCO1 cells at 1 uM after 4 hrs using biotin labeled AKELPTLKDNDFINEGQK probe by mass-spectrometric analysis relative to control. The class given is cell-based.
Experiment [16] deals with T2, Mitogen-activated protein kinase kinase kinase 7 (Homo sapiens) (UniProt O43318).
T2 sequence (whole entry): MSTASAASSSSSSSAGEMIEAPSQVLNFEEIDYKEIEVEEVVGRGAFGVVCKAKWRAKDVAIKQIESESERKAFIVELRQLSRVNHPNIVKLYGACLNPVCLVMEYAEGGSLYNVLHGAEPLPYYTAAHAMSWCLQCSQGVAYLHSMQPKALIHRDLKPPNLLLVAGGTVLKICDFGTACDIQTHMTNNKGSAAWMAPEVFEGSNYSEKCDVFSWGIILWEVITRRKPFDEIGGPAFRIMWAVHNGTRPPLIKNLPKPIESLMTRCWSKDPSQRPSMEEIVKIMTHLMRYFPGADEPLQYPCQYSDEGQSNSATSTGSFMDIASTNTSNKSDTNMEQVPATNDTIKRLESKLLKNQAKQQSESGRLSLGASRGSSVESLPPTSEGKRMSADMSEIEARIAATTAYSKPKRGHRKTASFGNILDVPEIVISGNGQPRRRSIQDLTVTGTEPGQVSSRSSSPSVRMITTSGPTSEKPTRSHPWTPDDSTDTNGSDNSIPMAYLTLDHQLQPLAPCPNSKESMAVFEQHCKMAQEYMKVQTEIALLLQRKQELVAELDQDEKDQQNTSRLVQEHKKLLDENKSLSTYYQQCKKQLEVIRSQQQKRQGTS
To be noted: 0.6 uM.

Experiment [17] concerns the target T2, Mitogen-activated protein kinase kinase kinase 7 (Homo sapiens). As to conditions: 0.6 uM. The source holds these as a separate data set.

Phosphatidylinositol 5-phosphate 4-kinase type-2 alpha (Homo sapiens), sequence (P48426 whole entry): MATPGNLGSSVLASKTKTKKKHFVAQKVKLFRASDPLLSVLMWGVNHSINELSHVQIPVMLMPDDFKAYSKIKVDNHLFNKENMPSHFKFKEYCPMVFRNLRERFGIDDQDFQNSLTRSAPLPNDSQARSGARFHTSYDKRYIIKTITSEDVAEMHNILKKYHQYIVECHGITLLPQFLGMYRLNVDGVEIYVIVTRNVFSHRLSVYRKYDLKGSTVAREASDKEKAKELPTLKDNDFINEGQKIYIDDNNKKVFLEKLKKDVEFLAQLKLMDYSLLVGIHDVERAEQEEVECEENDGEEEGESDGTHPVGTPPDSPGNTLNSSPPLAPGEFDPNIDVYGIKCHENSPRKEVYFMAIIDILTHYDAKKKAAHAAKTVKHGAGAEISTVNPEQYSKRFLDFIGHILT
Mitogen-activated protein kinase 8 (Homo sapiens), sequence (P45983 whole entry): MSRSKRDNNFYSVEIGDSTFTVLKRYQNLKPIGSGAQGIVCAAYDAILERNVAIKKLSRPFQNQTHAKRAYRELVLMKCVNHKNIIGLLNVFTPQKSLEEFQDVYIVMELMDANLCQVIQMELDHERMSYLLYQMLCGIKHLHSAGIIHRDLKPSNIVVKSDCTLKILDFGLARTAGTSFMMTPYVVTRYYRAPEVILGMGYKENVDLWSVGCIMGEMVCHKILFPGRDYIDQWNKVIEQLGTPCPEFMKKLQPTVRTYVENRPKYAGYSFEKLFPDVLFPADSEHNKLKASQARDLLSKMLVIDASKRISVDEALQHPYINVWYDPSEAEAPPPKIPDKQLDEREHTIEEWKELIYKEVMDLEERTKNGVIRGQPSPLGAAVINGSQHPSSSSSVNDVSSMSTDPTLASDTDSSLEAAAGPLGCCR
Dual specificity mitogen-activated protein kinase kinase 1 (Homo sapiens), sequence (Q02750 whole entry): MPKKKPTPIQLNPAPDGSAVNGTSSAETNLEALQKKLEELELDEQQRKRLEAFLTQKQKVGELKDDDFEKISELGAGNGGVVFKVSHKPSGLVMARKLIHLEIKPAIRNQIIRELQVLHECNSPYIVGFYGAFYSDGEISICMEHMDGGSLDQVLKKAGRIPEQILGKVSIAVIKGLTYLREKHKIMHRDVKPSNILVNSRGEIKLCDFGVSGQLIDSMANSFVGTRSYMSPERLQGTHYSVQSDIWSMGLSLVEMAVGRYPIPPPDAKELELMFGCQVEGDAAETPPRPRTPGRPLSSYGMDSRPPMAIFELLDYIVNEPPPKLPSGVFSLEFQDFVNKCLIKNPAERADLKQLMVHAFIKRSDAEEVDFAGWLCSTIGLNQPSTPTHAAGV
Serine/threonine-protein kinase A-Raf (Homo sapiens), sequence (P10398 whole entry): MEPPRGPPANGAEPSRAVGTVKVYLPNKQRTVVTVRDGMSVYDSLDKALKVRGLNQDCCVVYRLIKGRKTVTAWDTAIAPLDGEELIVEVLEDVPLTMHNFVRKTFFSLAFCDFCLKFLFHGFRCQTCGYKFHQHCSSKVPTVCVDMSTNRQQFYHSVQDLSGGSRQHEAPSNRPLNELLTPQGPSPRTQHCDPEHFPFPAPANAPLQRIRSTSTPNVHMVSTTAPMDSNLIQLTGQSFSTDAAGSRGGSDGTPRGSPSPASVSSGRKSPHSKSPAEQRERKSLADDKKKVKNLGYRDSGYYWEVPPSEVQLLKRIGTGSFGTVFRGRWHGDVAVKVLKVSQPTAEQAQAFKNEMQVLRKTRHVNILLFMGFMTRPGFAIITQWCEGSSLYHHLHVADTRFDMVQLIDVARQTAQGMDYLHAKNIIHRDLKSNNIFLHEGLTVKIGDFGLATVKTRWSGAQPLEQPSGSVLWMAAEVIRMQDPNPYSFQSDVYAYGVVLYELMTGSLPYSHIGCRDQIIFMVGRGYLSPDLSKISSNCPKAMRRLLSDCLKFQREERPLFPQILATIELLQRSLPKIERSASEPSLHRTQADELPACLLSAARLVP
Cyclin-dependent kinase 6 (Homo sapiens), sequence (Q00534 whole entry): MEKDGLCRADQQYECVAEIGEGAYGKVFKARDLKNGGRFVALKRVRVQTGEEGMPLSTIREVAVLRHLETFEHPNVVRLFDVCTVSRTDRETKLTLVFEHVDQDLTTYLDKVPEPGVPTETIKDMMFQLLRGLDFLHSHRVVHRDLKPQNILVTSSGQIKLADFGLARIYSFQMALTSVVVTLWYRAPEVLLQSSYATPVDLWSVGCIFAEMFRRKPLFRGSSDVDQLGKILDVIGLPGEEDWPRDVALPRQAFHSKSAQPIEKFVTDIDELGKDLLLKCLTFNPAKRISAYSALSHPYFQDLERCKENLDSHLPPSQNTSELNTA
Mitogen-activated protein kinase 14 (Homo sapiens), sequence (Q16539 whole entry): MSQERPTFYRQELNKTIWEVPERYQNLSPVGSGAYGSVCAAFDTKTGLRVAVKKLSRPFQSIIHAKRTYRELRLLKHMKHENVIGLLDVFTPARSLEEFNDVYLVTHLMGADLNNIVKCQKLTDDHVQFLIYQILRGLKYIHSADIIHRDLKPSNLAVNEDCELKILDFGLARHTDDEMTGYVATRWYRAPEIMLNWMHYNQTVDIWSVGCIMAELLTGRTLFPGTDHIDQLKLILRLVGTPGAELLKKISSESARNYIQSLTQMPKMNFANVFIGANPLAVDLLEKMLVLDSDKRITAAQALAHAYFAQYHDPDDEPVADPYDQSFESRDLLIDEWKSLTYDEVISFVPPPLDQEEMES
Tyrosine-protein kinase Fyn (Homo sapiens), sequence (P06241 2-537 limits assumed): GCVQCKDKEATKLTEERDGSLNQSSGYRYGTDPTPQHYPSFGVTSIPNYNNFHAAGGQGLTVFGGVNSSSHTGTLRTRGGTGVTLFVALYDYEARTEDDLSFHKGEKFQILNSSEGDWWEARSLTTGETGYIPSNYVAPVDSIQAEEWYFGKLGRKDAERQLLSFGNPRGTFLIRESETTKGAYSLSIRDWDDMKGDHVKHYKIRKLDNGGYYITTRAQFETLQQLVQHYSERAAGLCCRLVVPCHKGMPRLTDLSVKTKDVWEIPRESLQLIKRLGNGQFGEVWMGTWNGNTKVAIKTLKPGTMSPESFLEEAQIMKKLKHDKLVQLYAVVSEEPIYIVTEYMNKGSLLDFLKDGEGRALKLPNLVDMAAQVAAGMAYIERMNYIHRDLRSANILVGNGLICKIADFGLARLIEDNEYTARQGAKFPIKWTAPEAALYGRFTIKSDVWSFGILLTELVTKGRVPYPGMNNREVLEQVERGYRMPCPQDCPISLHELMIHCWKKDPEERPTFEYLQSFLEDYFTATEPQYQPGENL
Ribosomal protein S6 kinase alpha-1 (Homo sapiens), sequence (Q15418 whole entry, the tested form may be a part): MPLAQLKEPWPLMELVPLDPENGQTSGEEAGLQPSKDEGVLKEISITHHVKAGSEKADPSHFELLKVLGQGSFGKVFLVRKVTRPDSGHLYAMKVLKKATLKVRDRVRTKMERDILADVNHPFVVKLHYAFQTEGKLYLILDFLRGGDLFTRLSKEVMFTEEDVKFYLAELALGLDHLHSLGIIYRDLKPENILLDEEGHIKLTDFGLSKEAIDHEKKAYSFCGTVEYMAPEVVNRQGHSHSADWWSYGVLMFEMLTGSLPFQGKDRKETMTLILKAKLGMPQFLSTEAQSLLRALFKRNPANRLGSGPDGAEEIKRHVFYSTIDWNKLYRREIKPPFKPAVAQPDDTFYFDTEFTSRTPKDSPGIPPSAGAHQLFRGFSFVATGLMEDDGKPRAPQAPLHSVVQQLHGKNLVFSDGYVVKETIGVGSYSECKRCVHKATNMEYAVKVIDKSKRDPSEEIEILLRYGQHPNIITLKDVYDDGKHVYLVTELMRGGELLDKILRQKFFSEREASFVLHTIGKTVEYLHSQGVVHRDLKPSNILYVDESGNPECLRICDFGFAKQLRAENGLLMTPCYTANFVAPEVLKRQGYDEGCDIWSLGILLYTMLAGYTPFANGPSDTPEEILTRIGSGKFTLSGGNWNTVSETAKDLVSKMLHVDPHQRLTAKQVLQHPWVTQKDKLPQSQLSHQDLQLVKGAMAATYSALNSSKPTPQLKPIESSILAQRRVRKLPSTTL
Cyclin-dependent kinase 5 (Homo sapiens), sequence (Q00535 whole entry, looked up): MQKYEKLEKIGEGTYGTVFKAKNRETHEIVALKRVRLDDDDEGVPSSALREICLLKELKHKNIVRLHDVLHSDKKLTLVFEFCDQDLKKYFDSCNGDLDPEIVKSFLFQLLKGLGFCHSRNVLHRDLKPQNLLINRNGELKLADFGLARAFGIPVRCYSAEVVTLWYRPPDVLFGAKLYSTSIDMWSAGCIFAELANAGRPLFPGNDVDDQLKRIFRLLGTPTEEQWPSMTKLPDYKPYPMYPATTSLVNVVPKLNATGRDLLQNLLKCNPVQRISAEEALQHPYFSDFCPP
Phosphatidylinositol 3-kinase catalytic subunit type 3 (Homo sapiens), sequence (Q8NEB9 whole entry): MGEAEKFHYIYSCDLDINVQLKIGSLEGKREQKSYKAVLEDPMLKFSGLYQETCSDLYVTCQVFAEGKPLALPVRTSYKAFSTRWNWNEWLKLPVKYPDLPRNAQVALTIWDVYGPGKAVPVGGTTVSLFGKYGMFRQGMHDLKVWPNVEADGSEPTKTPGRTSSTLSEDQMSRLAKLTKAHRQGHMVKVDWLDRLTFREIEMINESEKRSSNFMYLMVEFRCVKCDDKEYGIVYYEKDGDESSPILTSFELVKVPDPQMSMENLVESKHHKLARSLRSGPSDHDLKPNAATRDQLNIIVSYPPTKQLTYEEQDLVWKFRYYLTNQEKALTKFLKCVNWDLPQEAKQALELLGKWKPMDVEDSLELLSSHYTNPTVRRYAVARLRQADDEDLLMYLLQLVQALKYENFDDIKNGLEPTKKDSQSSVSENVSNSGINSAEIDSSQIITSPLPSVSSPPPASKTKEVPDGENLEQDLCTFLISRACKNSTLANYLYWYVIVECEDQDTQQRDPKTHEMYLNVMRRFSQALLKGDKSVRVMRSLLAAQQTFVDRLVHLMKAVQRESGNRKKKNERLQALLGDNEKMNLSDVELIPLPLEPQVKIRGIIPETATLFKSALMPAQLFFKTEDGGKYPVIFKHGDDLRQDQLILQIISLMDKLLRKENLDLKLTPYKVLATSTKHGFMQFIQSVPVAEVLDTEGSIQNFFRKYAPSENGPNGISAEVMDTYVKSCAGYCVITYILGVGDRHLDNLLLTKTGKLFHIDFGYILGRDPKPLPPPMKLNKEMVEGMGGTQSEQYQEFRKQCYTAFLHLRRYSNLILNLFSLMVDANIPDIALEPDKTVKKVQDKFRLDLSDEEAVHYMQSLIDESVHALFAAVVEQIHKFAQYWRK

For orientation: inhibition means the drop in the measured response relative to a control, in per cent. The IC50 is the concentration needed to halve the response being measured. High values mean lower potency, low ones higher potency. For the compound `C=CC(=O)Nc1ccccc1Oc1nc(Nc2cnn(CCOC)c2)ncc1Cl`, the inhibition was 4.2% in experiment [1]; 54.5% in [2]; -0.9% in [3]; -2.2% in [4]; 0.8% in [5]; 0.8% in experiment [6]. In addition, the inhibition in experiment [7] is 7.9%; in experiment [8], 10.9%; in experiment [9] it was 12.7%; in experiment [10] it was 12.8%. The compound further gave a half-inhibitory concentration (IC50) in [11] of 3020 nM. Further, the outcome in the experiment with HEL was inactive. In the experiment with U-937, the outcome was Active.

For the compound `C=CC(=O)Nc1ccccc1Nc1nc(Nc2ccc(N3CCN(C)CC3)cc2)ncc1Cl`, the inhibition in experiment [12] was 57%; in experiment [13], -8.1%; in experiment [5], 70%; in experiment [6] it was 70%; in experiment [14], 21.1%; in experiment [15], 2%. The result in the experiment with HEL was inactive. The result with U-937 was Active. Moreover, the inhibition entry in experiment [16] and in experiment [17] was “Active” in each case.

`COc1cc(O)c2c(c1)/C=C/C[C@H](O)[C@H](O)C(=O)/C=C\C[C@H](C)OC2=O`: the inhibition in [12] stood at 85.5%; in experiment [13], 2%; in experiment [1] it was 2.1%; in experiment [2] it was 68.8%; in [3] it was 8.5%; in [4], 14.5%. Also, the inhibition in experiment [7] came out at 95%; in experiment [8], 33.5%; in experiment [9], 10.2%; in experiment [14], 15.1%; in experiment [15], 16.1%; in experiment [10] it was 6.4%. The compound further displayed a half-maximal inhibitory concentration (IC50) in experiment [11] of 2020 nM. The inhibition entry in experiment [16] and in experiment [17] was “Active” each time.
